Results taken from PubChem BioAssay.
Activity calls are given as the source filed them. Rule as the data show it, unless noted: active = inhibition above about 30%; inactive = the rest.

What was measured:
[1] = Her2 expression decrease, cell viability multiplex – SKBR3 breast tumor cells, AlphaScreen, ATP viability, primary screen (AID 461;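 active = Her2 level under about 52% in both replicate screens, with viability over 70% of control, limit read from the data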;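 as to Her2 level: lower value means less Her2 protein in the cells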;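 as to viability: percent of carrier control wells set as 100% viability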); conditions: SKBR3 Her2 protein level, 18-24 h, measured here: SKBR3 viability, ATP luminescence, at 10 µM
[2] = biological target: Receptor tyrosine-protein kinase erbB-2 (Homo sapiens) (UniProt P04626); assay: as above; conditions: 18-24 h, at 10 µM, stronger effect = lower value
Sequence of Receptor tyrosine-protein kinase erbB-2 (Homo sapiens) (P04626 whole entry, looked up): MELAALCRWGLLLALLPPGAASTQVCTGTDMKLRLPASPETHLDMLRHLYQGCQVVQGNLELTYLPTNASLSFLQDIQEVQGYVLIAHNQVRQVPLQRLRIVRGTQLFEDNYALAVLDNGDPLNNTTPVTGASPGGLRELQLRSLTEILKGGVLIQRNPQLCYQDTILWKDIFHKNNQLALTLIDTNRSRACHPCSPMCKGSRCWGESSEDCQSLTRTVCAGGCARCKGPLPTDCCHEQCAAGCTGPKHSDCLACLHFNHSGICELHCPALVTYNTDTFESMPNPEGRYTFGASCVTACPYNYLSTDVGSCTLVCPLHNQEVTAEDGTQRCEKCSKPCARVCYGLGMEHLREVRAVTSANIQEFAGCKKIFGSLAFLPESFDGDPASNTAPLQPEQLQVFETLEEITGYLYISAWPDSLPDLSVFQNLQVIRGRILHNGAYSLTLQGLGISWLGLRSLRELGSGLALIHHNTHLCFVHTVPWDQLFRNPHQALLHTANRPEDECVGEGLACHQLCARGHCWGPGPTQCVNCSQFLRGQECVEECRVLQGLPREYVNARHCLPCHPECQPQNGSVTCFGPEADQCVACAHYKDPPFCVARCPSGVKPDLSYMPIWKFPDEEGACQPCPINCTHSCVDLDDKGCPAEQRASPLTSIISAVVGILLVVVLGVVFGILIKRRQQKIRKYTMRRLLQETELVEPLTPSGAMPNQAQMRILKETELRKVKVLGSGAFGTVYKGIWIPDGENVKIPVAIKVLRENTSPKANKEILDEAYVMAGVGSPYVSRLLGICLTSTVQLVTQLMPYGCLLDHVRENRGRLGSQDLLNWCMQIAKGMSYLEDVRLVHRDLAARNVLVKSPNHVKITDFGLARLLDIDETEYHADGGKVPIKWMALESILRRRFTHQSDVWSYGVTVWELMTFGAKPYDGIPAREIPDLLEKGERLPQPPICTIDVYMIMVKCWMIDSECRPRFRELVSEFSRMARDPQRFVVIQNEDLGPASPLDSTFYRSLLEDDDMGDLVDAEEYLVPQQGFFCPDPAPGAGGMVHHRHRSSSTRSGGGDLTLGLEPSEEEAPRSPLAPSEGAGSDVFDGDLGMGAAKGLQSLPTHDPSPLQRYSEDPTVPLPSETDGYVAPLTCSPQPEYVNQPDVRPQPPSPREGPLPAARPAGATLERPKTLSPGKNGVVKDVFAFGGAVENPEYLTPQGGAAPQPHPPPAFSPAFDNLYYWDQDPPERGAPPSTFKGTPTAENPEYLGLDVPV

[3] = reduced viability of SK-BR-3 breast cancer cells – cell-based, 24 h, human, pilot screen (AID 572;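 active = viability at or below 10% of carrier control in both of two separate runs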;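 also: compound exposure lasted between 18 and 24 h rather than exactly 24 h; 100% = carrier-treated control wells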); conditions: SK-BR-3 viability, CellTiter-Glo luminescence, at 10 µM, stronger effect = lower value
[4] = HUVEC growth inhibition – cell-based, human, primary screen (AID 575;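 active = viability at or below 30% in both replicate assays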;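 also: 100% = median of untreated cell wells with 0.1% DMSO on each plate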); conditions: HUVEC proliferation, CellTiter-Glo luminescence, 72 h; at 10 µM; stronger effect = lower value
How it was run: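 Test system: HUVEC primary cells. Quantity: 1250 endothelial cells in each well. Dosing: single-point 10 µM, DMSO 0.1% final. Incubation: 72 h treatment at 37 °C. Measured by: CTG luminescence. Control set: DMSO cell controls and MePR drug controls. Plate: collagen-coated 384-well format.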

[5] = H69AR cell proliferation blockers – human, duplicate replicates, primary screen (AID 580;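 active = viability at or under a set limit in both replicates, limit being median viability minus 3 SD, cut at about 48% in these data, passing the limit was not always enough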;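 also: 100% = mean luminescence of untreated wells and 0% = no signal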); conditions: H69AR lung tumor cells viability, ATP luminescence, 72 h; at 10 µM; stronger effect = lower value
[6] = MRP1 drug-resistance reversers in H69AR cells – cell-based, doxorubicin co-treatment, pilot screen (AID 601;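 active = viability loss from added drug above about 55%, and viability with drug at most 40%, in both replicates, limit read from the data, passing the limit was not always enough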); conditions: CellTiter-Glo, 72 h, at 10 µM; for differential viability (reversal): stronger effect = higher value
[7] = yeast transport mutant growth inhibition pilot in 384-well plates, post-Golgi transport modulator project (AID 636; in the data active = inhibition above about 31%); conditions: absorbance 615 nm, about 18 h, stronger effect = higher value
[8] = growth suppression of yeast trafficking mutant, preliminary HTS, modulators of trafficking downstream of Golgi apparatus project, 1536-format plate, OD 615 nm (AID 637); conditions: yeast transport mutant growth, absorbance 615 nm, 18 h; stronger effect = higher value
[9] = H69AR cells + 2 uM doxorubicin, measured here: viability with 2 uM doxorubicin, stronger effect = lower value
[10] = H69AR cells, compound alone cytotoxicity

Structure (SMILES)	viability [1]	Her2 level [2]	viability [3]	viability [4]	viability [5]	differential viability (reversal) ([6]; H69AR cells + 2 uM doxorubicin)	viability [6, 9]	viability [6, 10]	inhibition [7]	inhibition [8]
COc1ccc(CNC(=O)CCc2nc(-c3ccccc3F)no2)c(OC)c1	80%	95% (inactive)	80% (inactive)	90% (inactive)	95.9% (inactive)	3.65% (inactive)	92.2%	95.9%	-4.08% (inactive)	-0.17% (inactive)
COc1cccc(N2CCN(Cc3nc(N)nc(Nc4ccccc4OC)n3)CC2)c1	124%	92% (inactive)	124% (inactive)	107% (inactive)	77.4% (inactive)	-7.01% (inactive)	84.4%	77.4%	-3.95% (inactive)	1.13% (inactive)
CCN(CC)S(=O)(=O)c1ccc(S(=O)(=O)N(Cc2ccccn2)Cc2ccco2)cc1	94%	94.5% (inactive)	94% (inactive)	90.6% (inactive)	91% (inactive)	-0.185% (inactive)	91.2%	91%	-2.03% (inactive)	3.02% (inactive)
C=CCN1C(=O)C2(C(C#N)=C(N)Oc3n[nH]c(CCC)c32)c2ccccc21 (stereo not given)	108%	103% (inactive)	108% (inactive)	100% (inactive)	87.8% (inactive)	2.95% (inactive)	84.8%	87.8%	-4.55% (inactive)	0% (inactive)
CC1Cc2ccccc2N1C(=O)CSc1nnc2n1C(C)(C)Cc1ccccc1-2 (stereo not given)	79%	105% (inactive)	79% (inactive)	71.8% (inactive)	82.4% (inactive)	-7.96% (inactive)	90.4%	82.4%	-6.4% (inactive)	-7.3% (inactive)
CC(=O)N1CCN(S(=O)(=O)c2cccc(C(=O)Nc3ccc4c(c3)CCC4)c2)CC1	76.5%	90.5% (inactive)	76.5% (inactive)	77.9% (inactive)	98% (inactive)	4.81% (inactive)	93.2%	98%	-5.53% (inactive)	5% (inactive)
NC(=O)c1c(-c2ccccc2)oc2ccc(O)cc12	121%	88% (inactive)	121% (inactive)	96.2% (inactive)	90.4% (inactive)	13.4% (inactive)	77%	90.4%	1.18% (inactive)	-9.82% (inactive)
CCC(C)NC(=O)C1(C)CCC(=O)N1Cc1ccccc1OC (stereo not given)	100%	95% (inactive)	100% (inactive)	99.8% (inactive)	95.3% (inactive)	0.27% (inactive)	95%	95.3%	-5.07% (inactive)	1.31% (inactive)
COc1ccc(OC)c(NC(=O)C2CCN(c3cc(-c4ccccc4)nc4ncnn34)CC2)c1	95.5%	76.5% (inactive)	95.5% (inactive)	71% (inactive)	75.4% (inactive)	-0.75% (inactive)	76.1%	75.4%	-0.66% (inactive)	-0.48% (inactive)
COc1cc(-c2noc(-c3cccc(Cl)c3)n2)cc(OC)c1OC	92.5%	86% (inactive)	92.5% (inactive)	68% (inactive)	80.5% (inactive)	-10.1% (inactive)	90.6%	80.5%	-5.73% (inactive)	0.97% (inactive)
Cc1c(NC(=O)C(C)OC(=O)C(NC(=O)c2ccco2)C(C)C)c(=O)n(-c2ccccc2)n1C (stereo not given)	91%	91.5% (inactive)	91% (inactive)	90.9% (inactive)	91.5% (inactive)	5.67% (inactive)	85.8%	91.5%	-6.89% (inactive)	-5.5% (inactive)
c1ccc(CCn2nnnc2CN2CCN(C3CCCC3)CC2)cc1	97.5%	95% (inactive)	97.5% (inactive)	109% (inactive)	107% (inactive)	19.1% (inactive)	87.5%	107%	2.03% (inactive)	-6.51% (inactive)
CSC1=NCCN1C(=O)c1ccc(S(=O)(=O)N2CCCC2)cc1	111%	107% (inactive)	111% (inactive)	91.2% (inactive)	91.3% (inactive)	-1.11% (inactive)	92.4%	91.3%	0.77% (inactive)	-3.17% (inactive)
O=C(c1ccc(-c2cccc(C(F)(F)F)c2)o1)N1CCOCC1	95.5%	118% (inactive)	95.5% (inactive)	72.8% (inactive)	92.7% (inactive)	16.1% (inactive)	76.6%	92.7%	-4.8% (inactive)	-2.58% (inactive)
CC(=O)CCc1c(C)[nH]c2ccccc2c1=O	88.5%	118% (inactive)	88.5% (inactive)	99.1% (inactive)	93.2% (inactive)	0.225% (inactive)	93%	93.2%	5.84% (inactive)	13.1% (inactive)
COCCOC(=O)c1c(C)nc(SCC(=O)Nc2ccc(OC)cc2)c(C#N)c1-c1ccco1	108%	87.5% (inactive)	108% (inactive)	73.9% (inactive)	91% (inactive)	14.7% (inactive)	76.3%	91%	-2.63% (inactive)	-5.97% (inactive)
CCOC(=O)c1cn(CC)c2cc(N3CCOCC3)c(F)cc2c1=O	104%	106% (inactive)	104% (inactive)	94.6% (inactive)	90.8% (inactive)	-10.3% (inactive)	101%	90.8%	2.16% (inactive)	-0.63% (inactive)
Cc1cc(C)c(C)c(OCC(=O)NCC2CCCO2)c1 (stereo not given)	85%	85.5% (inactive)	85% (inactive)	102% (inactive)	100% (inactive)	8.32% (inactive)	91.9%	100%	-3.38% (inactive)	0.16% (inactive)
Cc1nnc(SCC(=O)N2CCN(S(=O)(=O)c3ccccc3)CC2)[nH]c1=O	109%	98.5% (inactive)	109% (inactive)	109% (inactive)	107% (inactive)	15.5% (inactive)	91.2%	107%	-6.67% (inactive)	-2.9% (inactive)
CCC(=O)Nc1cc(C(=O)NCC2CCCN2CC)c(OC)cc1N(C)C (stereo not given)	101%	111% (inactive)	101% (inactive)	91.8% (inactive)	114% (inactive)	19.7% (inactive)	93.9%	114%	-1.47% (inactive)	-3.23% (inactive)
CCN(CC)Cc1nc2c(c(=O)[nH]1)C1(CCCCC1)Cc1ccccc1-2	87%	82.5% (inactive)	87% (inactive)	93.6% (inactive)	72.8% (inactive)	-18.9% (inactive)	91.7%	72.8%	-5.07% (inactive)	0.16% (inactive)
Cc1cc(Cl)cc2c1NC(=O)[C@]21[C@@H]2C(=O)N(Cc3ccccc3)C(=O)[C@@H]2[C@@H]2CCCN21	100%	81% (inactive)	100% (inactive)	78% (inactive)	78.1% (inactive)	-2.8% (inactive)	80.9%	78.1%	-3.77% (inactive)	4.29% (inactive)
O=C(O)CCCc1nc(-c2ccccc2)no1	91.5%	87.5% (inactive)	91.5% (inactive)	96% (inactive)	97% (inactive)	-0.87% (inactive)	97.8%	97%	-4.53% (inactive)	0.95% (inactive)
CC(C)(C)NC(=O)Cn1nnc(-c2cccs2)n1	94%	84% (inactive)	94% (inactive)	101% (inactive)	92.2% (inactive)	13.1% (inactive)	79.1%	92.2%	-3.87% (inactive)	0% (inactive)
O=C(O)CCc1ccc(-c2ccc(F)cc2)n1CC(=O)O	94.5%	87% (inactive)	94.5% (inactive)	106% (inactive)	98% (inactive)	10.8% (inactive)	87.2%	98%	-7.12% (inactive)	-1.43% (inactive)
CC(C)CC(=O)CN1C(=O)C2(OCCO2)c2ccccc21	93.5%	107% (inactive)	93.5% (inactive)	101% (inactive)	89.6% (inactive)	-6.21% (inactive)	95.8%	89.6%	-5.14% (inactive)	1.83% (inactive)
CCC1SC2=NC(C)=C(C(=O)OC)C(c3ccc(C)cc3)N2C1=O (stereo not given)	94%	96% (inactive)	94% (inactive)	109% (inactive)	99.6% (inactive)	9% (inactive)	90.6%	99.6%	-3.51% (inactive)	-1.59% (inactive)
CC(=O)Nc1c(Cl)n(C(C)=O)c2ccccc12	85%	65% (inactive)	85% (inactive)	71.6% (inactive)	84% (inactive)	-6.37% (inactive)	90.4%	84%	-7.57% (inactive)	5.5% (inactive)
